Sampled rows, rich in hits. Any-hit rate of the full collection: about 0.63%.
MT1-MMP act inh: blockers of MT1-MMP proenzyme processing, primary screen, HT1080 RFP-PRO-GFP cells, GFP/RFP fluorescence; 360,000 tested, 0.061% active; GFP/RFP ratio fluorescence, overnight; percent of plate control window, DMSO zero; GFP/RFP ratio change, % at 20 µM; Matrix metalloproteinase-14 (Homo sapiens), P50281;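 active means GFP/RFP ratio change of at least 30% with cell ATP level not reduced by more than half and red fluorescence within 50% of control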
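Material – HT1080 RFP-PRO-GFP cells · Control set – DMSO wells and RFP-L50D-GFP cells · Incubation – overnight cell settling, then overnight compound exposure, 37 °C, 5% CO2 · Compound dosing – single-point 20 µM compound, 1% DMSO · Read-out – GFP/RFP fluorescence ratio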
STK33 inh: inhibitors of purified STK33 kinase, primary screen, biochemical, ADP-Glo luminescence, homogeneous, cell-free | Serine/threonine-protein kinase 33 (Homo sapiens), Q9BYT3 | MBP phosphorylation | inhibition, % at 10 µM | 320,000 tested, 0.073% active | AID 2661, 2010;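 active means inhibition at or above 25%, using the most active replicate where run in duplicate; inactive means inhibition below 25%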
Pemphigus Ab inh: inhibitors of pemphigus antibody binding to DSG3, primary screen, biochemical, bead-based, flow cytometry, scFv-GFP; Desmoglein-3 (Homo sapiens), P32926; DSG3-coupled beads, scFv-anti-DSG3-GFP binding; hits give low values; binding (percent of control), % at 10 µM; 310,000 tested, 0.48% active; AID 588358, 2011;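 active means binding more than 3 SD below its plate's average and above zero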;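 further: hits lower antibody fragment binding to DSG3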
GSK3A inh: blockers of GSK3A enzyme activity – biochemical, luminescence, cell-free homogeneous, HTS, primary screen; 320,000 tested, 0.1% active; GSK-3 alpha kinase, ADP-Glo luminescence, 60 min; inhibition, % at 10 µM;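 active means more than half of replicates show inhibition above 20%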;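 further: GST-tagged GSK-3 alpha with peptide substrate and 25 µM ATP; 0% = DMSO neutral wells and 100% = GW8510 positive control wells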
Target sequence (P49840 whole entry, looked up): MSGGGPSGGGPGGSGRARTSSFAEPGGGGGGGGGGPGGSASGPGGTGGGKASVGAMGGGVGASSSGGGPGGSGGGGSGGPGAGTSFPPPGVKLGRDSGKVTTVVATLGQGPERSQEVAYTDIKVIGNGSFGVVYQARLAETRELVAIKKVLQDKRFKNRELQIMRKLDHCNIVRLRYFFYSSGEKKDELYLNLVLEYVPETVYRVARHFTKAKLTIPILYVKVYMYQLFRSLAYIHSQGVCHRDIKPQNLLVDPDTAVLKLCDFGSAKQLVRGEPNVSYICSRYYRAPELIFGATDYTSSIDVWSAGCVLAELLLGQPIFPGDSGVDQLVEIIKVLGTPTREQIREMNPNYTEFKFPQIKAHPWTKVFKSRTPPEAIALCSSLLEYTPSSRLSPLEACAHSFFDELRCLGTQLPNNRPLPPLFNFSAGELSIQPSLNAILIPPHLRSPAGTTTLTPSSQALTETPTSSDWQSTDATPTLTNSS
GSK3beta inhib: human GSK3beta kinase inhibitors, primary screen, biochemical, cell-free homogeneous, HTS | Glycogen synthase kinase-3 beta (Homo sapiens), P49841 | GST-GSK3beta kinase, ADP-Glo luminescence, 60 min; hits give low values | activity score (negative = inhibition), % at 10 µM | 300,000 tested, 0.038% active | AID 2097, 2009;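 active means more than half of replicate wells score below -50%, meaning over 50% inhibition versus plate controls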;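 further: 0% = median DMSO wells and -100% = median GW8510 positive control wells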
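Test system: GST-tagged human GSK3beta kinase, cell-free; evaluation: activity score scaled between in-plate DMSO and GW8510 controls; measured by: ADP-Glo luminescence; incubation: 60 min reaction, RT; benchmarks: DMSO and 20 µM GW8510; reagent: peptide substrate plus 25 µM ATP (final); medium: Tris/MgCl2 kinase buffer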
Numbers without * were called inactive; x = not tested or not shown.

SMILES	MT1-MMP act inh	STK33 inh	Pemphigus Ab inh	GSK3A inh	GSK3beta inhib
O=c1oc(-c2cccnc2)nc2ccccc12	1.7	0.8	77.3*	1.0	-4.3
c1cc(CNCCN2CCNCC2)ccn1	1.6	x	58.0*	x	x
COc1cccc(/C=C2/Sc3ccc(C(=O)NCCCN4CCCC4)cc3NC2=O)c1	4.9	10.5	104.0	83.8*	-83.1*
COc1cccc2c1cc1c(=O)n(CC(=O)NCCCN3CCCCC3)nc(C)n12	1.4	0.0	102.4	-1.0	-60.3*
CCCCN(C)CCCNC(=O)CN1N=C(c2ccc(Cl)cc2)CCC1=O	1.1	1.8	75.2*	-0.6	1.5
CC(C)c1cc(Cn2c3ccccc3c(=O)n2C(C)Cn2cc(CCCC#N)nn2)on1 (stereo unspecified)	3.5	x	x	x	x
CC1OC2CC(=O)OC2C2=C1C(=O)c1c(O)cccc1C2=O (stereo unspecified)	-178.3	x	x	x	x
Cc1noc(C)c1C(=O)N(C)C[C@@H]1OCc2ccccc2-c2c(n(C)c3ccccc23)C(=O)N([C@H](C)CO)C[C@H]1C	0.9	x	100.2	x	x
N#Cc1c2ccc(O)cc2n2ccccc12	-62.1	31.9*	91.9	26.0	-11.5
CC1=C(C(=O)OCc2ccc3c(c2)OCO3)C(c2ccc(Cl)cc2)NC(=O)N1 (stereo unspecified)	-16.6	x	94.6	x	-7.7
COc1ccc(/C=C(\C#N)C(=O)OCC(=O)NC2CC2)cc1	-2.8	0.3	57.8*	-2.4	4.0
CCCCn1nc(NC(=O)CC)c2cc3cc(OC)ccc3nc21	6.6	-0.4	99.2	16.0	-0.9
O=C(/C=C/c1ccc(O)cc1)c1ccccc1	7.1	20.1	99.4	4.1	-4.9
COC(=O)CCC(=O)Nc1ccc(N=Nc2ccccc2)cc1	2.9	-0.1	-10.6*	-0.2	2.7
Cc1nn(C)c(C(=O)Nc2ccc(S(=O)(=O)NC34CC5CC(CC(C5)C3)C4)cc2)c1Br	-6.0	-0.3	17.3*	-1.5	-0.1
O=C(NCCCNCc1ccccc1)/C(=N\O)c1ccccc1	x	-0.2	107.7	3.7	x
CS(=O)(=O)Nc1ccccc1C(=O)Nc1ccccc1Cl	8.3	-0.8	66.2*	-1.2	0.3
O=C(CCN1C(=O)/C(=C/c2ccc(F)cc2)SC1=S)NNC(=O)c1cccnc1	x	0.3	87.7*	0.9	1.5
Cc1ccc(N2CCN(C(=O)C(=O)c3ccc4c(c3)OCO4)CC2)cc1	0.6	x	x	x	x
Cc1ccc(NCC(=O)c2ccccc2)cc1Cl	-0.2	-0.5	103.6	-1.3	4.2
Cc1cccc(NC(=O)NCc2ccc3[nH]c(C)cc3c2)c1	7.1	-0.3	93.0	-2.1	2.6
COc1ccc(OC)c(/C=N/NC(=O)C(=O)N/N=C/c2cc(OC)ccc2OC)c1	-1.0	-1.2	53.8*	-3.3	-1.6
CC1CCCCC1NC(=O)COC(=O)c1c2c(nc3ccccc13)/C(=C/c1ccco1)CC2 (stereo unspecified)	3.0	-0.8	77.5*	0.1	-0.3
N#CCCn1cc(/C=C2\NC(=S)N(c3ccccc3)C2=O)c(-c2ccc(F)cc2)n1	x	1.4	1.1*	-0.1	-0.5
COc1cc(C2=NOC(C(=O)Nc3ccc(C(C)=O)cc3)C2)cc(OC)c1OC (stereo unspecified)	2.5	-0.7	79.1*	-0.2	1.7
SMILES	MT1-MMP act inh	STK33 inh	Pemphigus Ab inh	GSK3A inh	GSK3beta inhib
O=C(Cn1cnc2c(nnn2Cc2ccc(Cl)cc2)c1=O)c1ccccc1	3.9	-1.3	61.7*	-0.2	-1.8
Cn1c(C(=O)N2CCN(c3ccc([N+](=O)[O-])cc3)CC2)cc2c(=O)[nH]c3ccccc3c21	2.6	x	71.6*	x	-0.6
CC(C)NC(=O)C1(C#N)C=C1c1ccccc1 (stereo unspecified)	-2.7	x	x	x	x
COc1ccc(C2=NOC(C(=O)Nc3ccc(C(C)=O)cc3)C2)cc1OC (stereo unspecified)	3.2	-0.4	104.0	-0.1	2.3
O=c1cc(-c2ccccc2)nc(Sc2ccc([N+](=O)[O-])cc2[N+](=O)[O-])[nH]1	2.8	-1.6	80.9*	-1.1	0.5
Clc1ccc(-c2ccc(C=Nc3ccc(N4CCOCC4)cc3)o2)cc1	10.5	-1.3	99.0	-4.3	5.7
Cc1ccc(F)c(S(=O)(=O)NC(=O)C2(C)CCN2C(=O)Cc2ccccc2)c1 (stereo unspecified)	3.3	x	x	x	x
CCc1cccc2c(SCC(=O)NCC3CCCO3)nc(-c3ccc(F)cc3)nc12 (stereo unspecified)	4.2	-1.4	78.2*	0.6	-1.1
COc1ccc(S(=O)(=O)N2CCN(C(=O)c3cnc(C)cn3)CC2)cc1	0.7	-2.0	105.3	-1.5	1.2
Oc1ccc(Cl)c(CN2CCN(c3ncc(Cc4ccccc4)cn3)CC2)c1	4.0	x	x	x	x
COc1ccc2nc3c(cc2c1)c(NC(=O)c1cccs1)nn3CC(C)C	-9.4	4.7	111.0	72.6*	-92.0*
N#CCCn1cc(/C=N/O)c(-c2ccccc2)n1	8.6	-0.3	101.1	11.5	x
Cc1ccc2nc(-c3cccc(Br)c3)c(Cc3ccccn3)n2c1	-5.0	x	x	x	x
CC(=O)Nc1nonc1NC(C)=O	0.1	-2.2	x	-2.7	0.3
Cc1nc(SCC(=O)NCCc2ccccc2)n[nH]1	2.2	0.6	93.6	-1.5	3.1
Cc1cc(N2C(=O)c3ccc(C(=O)Nc4ccc(O)cc4C(=O)O)cc3C2=O)no1	2.1	32.5*	x	0.5	-1.0
N#C/C(=N\Nc1ccccc1Cl)C(=O)c1ccccc1	-0.7	0.0	97.4	-2.0	0.0
O=C1NC(=O)/C(=C\c2ccc(O)cc2O)S1	-18.0	35.5*	98.9	24.3	-13.0
CC1=[N+](C)c2c(ccc3cccnc23)C1(C)C	6.6	x	79.2*	x	x
CC(=O)Oc1ccc2occ(C(=O)c3ccccc3)c2c1	0.3	-0.2	98.5	13.1	0.4
CC1CN(c2sc(S(C)(=O)=O)nc2S(=O)(=O)c2ccc(Cl)cc2)CC(C)O1 (stereo unspecified)	-13.9	-1.8	75.1*	-0.2	2.7
Cc1ccc(S(=O)(=O)N2C[C@H]3C(=O)C[C@@H](c4cccs4)N(S(=O)(=O)c4ccc(C)cc4)[C@H]3C[C@H]2c2ccccc2)cc1	2.5	x	x	x	x
C1=C(c2ccccc2)Nc2ncnn2C1c1ccccc1 (stereo unspecified)	-8.8	-0.6	68.7*	-5.7	-19.3
c1cncc(-c2nc3ccccc3o2)c1	-4.5	-0.5	118.9	-0.9	-4.3
C/C(=C\C(=O)OCC(=O)NCc1ccccc1)C(=O)OCC(=O)NCc1ccccc1	-1.8	0.7	76.2*	-1.9	1.3

Assay outcomes: PubChem, several laboratories
